Reference: the EternaBench riboswitch data

Legend:
MS2 coat protein [1] = assay: apparent Kd, MS2 coat protein; higher = weaker binding; RNA-MaP array
Outline: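 Apparent Kd was taken as the median of binding curves fitted cluster by cluster. The designed RNAs were made by transcription of sequenced DNA templates on an Illumina sequencing chip and exposed to fluorescently labeled MS2 coat protein (1.5 nM to 3 μM) at room temperature, with or without input ligand, for 0.8–1.5 h at the lowest and 10–20 min at the highest concentrations. Any design measured on fewer than 10 clusters was left out.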

MS2 coat protein [2] = assay: apparent Kd, MS2 coat protein; higher = weaker binding; RNA-MaP array; FMN 200 µM where present
Outline: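 The apparent Kd is the median of filtered binding-curve fits, one per cluster, to green signal normalised to red-channel RNA signal and control-cluster median Fmax. The clusters were on Illumina sequencing chips, and stalled E. coli RNA polymerase had transcribed the designs on them. Titration used SNAP-549-labelled MS2 coat protein from 0.7 or 1.5 nM, doubling to 3 µM, without and then with constant ligand, in 100 mM Tris-HCl pH 7.5, 80 mM KCl, 4 mM MgCl2, BSA, DTT, yeast tRNA and Tween-20.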

[3] = designed as: OFF switch for flavin mononucleotide, no ligand
[4] = ligand present: flavin mononucleotide, designed as: OFF switch for flavin mononucleotide
[5] = designed as: OFF switch for tryptophan, no ligand
[6] = ligand present: tryptophan, designed as: OFF switch for tryptophan
[7] = designed as: ON switch for flavin mononucleotide, no ligand
[8] = ligand present: flavin mononucleotide, designed as: ON switch for flavin mononucleotide

Sequence	apparent Kd (MS2 coat protein [2]; [3]) [nM]	apparent Kd (MS2 coat protein [2]; [4]) [nM]	further results
GGGACCACUCUUGGGCCGCUGACAUGAGGAUCACCCAUGUAUAGAAGGAGGGUGGCUAAUCACACCUAGGAUAUAUACAAGACU	–	–	apparent Kd (MS2 coat protein [1]; [3]): 12 nM; apparent Kd (MS2 coat protein [1]; [4]): 11 nM
UAAGAAGAUGAGAAGGGCCAAGUAUGAGCCGGGCGAUACAUGAGGAUCACCCAUGUUUCCUAACGGCAGGAUAUCACUUCCUAU	–	–	apparent Kd (MS2 coat protein [1]; [3]): 5.86 nM; apparent Kd (MS2 coat protein [1]; [4]): 18.8 nM
ACCCUGUGAGGAUAUAUGCGGUUUGAACCAGAUCAGAAAUAAUAGAAGGCACAUGAGGAUCACCCAUGUUUCUC	–	–	apparent Kd (MS2 coat protein [1]; [3]): 27.9 nM; apparent Kd (MS2 coat protein [1]; [4]): 22.8 nM
GCACGGGCGAUCGGCACUUUUACUAAUAUACGAGGACCGGUACGGCCGCCACUCGAGCUAAGACAUGAGGAUCACCCAUGUAACG	–	–	apparent Kd (MS2 coat protein [1]; [5]): 26.2 nM; apparent Kd (MS2 coat protein [1]; [6]): 49.3 nM
GUGGGCGCUGAGAAGGACCGGAGACGCCGAUUGGUAGGAUAUCAGAAAGGUGCCGGUGAUUACAUGAGGAUCACCCAUGUAUGG	–	–	apparent Kd (MS2 coat protein [1]; [3]): 22.8 nM; apparent Kd (MS2 coat protein [1]; [4]): 20.2 nM
AGGACAUGAGGAUCACCCAUGUGAUGACAUUUCCUAGAACCGAAGGAUAUGCAAACGGAACCCGCGCAGAAGGUCGCUAACCUU	–	–	apparent Kd (MS2 coat protein [1]; [3]): 57.5 nM; apparent Kd (MS2 coat protein [1]; [4]): 42.5 nM
AUUAAGUCGACAGGAUAUCCGUACUUUGAGUAAGGAGAAGGGUCUACAAAGGUACAUGAGGAUCACCCAUGUGACUUGGCCGUC	–	–	apparent Kd (MS2 coat protein [1]; [7]): 10.1 nM; apparent Kd (MS2 coat protein [1]; [8]): 7.7 nM
AGUAGGCAUUCAGGAUAUGGGGAUUUCUCACUGCCACAUGAGGAUCACCCAUGUGGAAGGUACACCCAGAAGGGAAAGUGGUUA	–	–	apparent Kd (MS2 coat protein [1]; [7]): 17 nM; apparent Kd (MS2 coat protein [1]; [8]): 11.3 nM
ACUGCUUUAGCGGCCGCCACUACAUGGACACUUACACUUUCUUGUUACAUGAGGAUCACCCAUGUUAGGACCGGGCUUGUACGGA	–	–	apparent Kd (MS2 coat protein [1]; [5]): 62.1 nM; apparent Kd (MS2 coat protein [1]; [6]): 78.2 nM
CACGUACAUGAGGAUCACCCAUGUAUGUCCGAAACGCGAGUACAGGAUAUGAUAUGGAGAAGUCUUCAGAAGGGUACAAAUCGC	–	–	apparent Kd (MS2 coat protein [1]; [7]): 58.4 nM; apparent Kd (MS2 coat protein [1]; [8]): 21.6 nM
AAUGUGUAAGGAUAUACCGUUCAGUCUCUCCACAAUCGAUGGUAGAAGGUACAUGAGGAUCACCCAUGUGAGGA	–	–	apparent Kd (MS2 coat protein [1]; [3]): 14.9 nM; apparent Kd (MS2 coat protein [1]; [4]): 15.2 nM
ACCGAUCGAGGAUAUACAGAACAAAAGAACAUGACGAAGAAACAUGAGGAUCACCCAUGUAGAAGGCGAAAAGA	–	–	apparent Kd (MS2 coat protein [1]; [3]): 8.58 nM; apparent Kd (MS2 coat protein [1]; [4]): 9.05 nM
AUAUUGUUUAUAGGAUAUUACACUAAGGUGACAUGAGGAUCACCCAUGUCCUCAACCACACGACUUAAGAAGGAUAAACGUUGG	–	–	apparent Kd (MS2 coat protein [1]; [3]): 46.5 nM; apparent Kd (MS2 coat protein [1]; [4]): 54.9 nM
AUUAUUAUAAAUUUGGCAAGUAUCAGAAGGCGUUACAUGAGGAUCACCCAUGUUUUGUAUAGUAACGAGGAUAUGAUAUGGAAA	15.2	13.5	–
UGAAAUCAUGUAGGAUAUGCAUGGCGAAGCUACGCAGAAGGACAUGAGGAUCACCCAUGUUAUAGCUACCCAGUUAGGUGGCAA	145	157	–
UGUCGGAGCAGAGGAUAUUACAUGAGGAUCACCCAUGUAUGAACCAAUAUCUGGAAACAGCAAUGUAAGAAGGCUGCUCCGACA	7.16	47.3	–
CUUUUGUGAGGAUAUCAGUGGUAAUACAAUAGUAUUACUACUGAGAAGGCACAUGAGGAUCACCCAUGUUCCUC	44.5	220	–
GUUAUGCAGCAGGAUAUCCAUCCGCGGUAUGGUGGAGAAGGGCUGACAUGAGGAUCACCCAUGUGCGUCCUAGG	39.9	104	–
GGGUACAUCGGAGGAUAUCAUGUAAAUACAUGAGGAUCACCCAUGUCGAUGGAGACAUCGGAGAAUGAGAAGGCCGAUGUACCG	–	–	apparent Kd (MS2 coat protein [2]; [7]): 17.6 nM; apparent Kd (MS2 coat protein [2]; [8]): 5.34 nM
GCUAGUCAUGUCAGGAUAUGCUGUACCUUGGUACAGCAGAAGGGACAUGAGGAUCACCCAUGUGCCUAACUAGC	39	416	–
GUAGCUAUCGGAGGAUAUUCAUACCGGAAACGGACAUGAGGAUCACCCAUGUGGCGAAAGACUUGGGAGAAGGCCGAUAGCUAC	–	–	apparent Kd (MS2 coat protein [2]; [7]): 183 nM; apparent Kd (MS2 coat protein [2]; [8]): 35.5 nM
GGCUCCGCUCGAGGAUAUAGCUGCAUGUAGUGUCCUGAGGCACAUGAGGAUCACCCAUGUGUAGGCUAGAAGGCGACGGACGUU	121	249	–
CGGCGGAAAGGAUAUGCAUUAAUAUCAAAAUGUGGGCCACGACAUGAGGAUCACCCAUGUAGAAGGUUCAGCCA	16.4	13.3	–
UUGUUACGAUUAGGAUAUUAUUGAUUGGACAGUAUGAUUUACAUGAGGAUCACCCAUGUUACUUUUAAGAAGGAAUCGUAUUAU	20.9	17.2	–
AGCACGAAAGUGCAACGAUGUAGCAGAAGGACAUGAGGAUCACCCAUGUAAGGUCUAUGACCAAUGUAGGAUAUGCUACAUCGA	6.62	35	–
GUAGCAACAUGAGGAUCACCCAUGUAGGAUAUCGCUAUUGUAAUCAUGAAACAUGAUUACAAUAGCGAGAAGGACAUAUGCUAU	7	10.3	–
GUAGCUAUCGGAGGAUAUUCAUACCGGAAACGGACAUGAGGAUCACCCAUGUGGCGAAAGCCUUGGGAGAAGGCAGAUAGCUAC	–	–	apparent Kd (MS2 coat protein [2]; [7]): 693 nM; apparent Kd (MS2 coat protein [2]; [8]): 28.6 nM

Sequence	apparent Kd (MS2 coat protein [2]; [3]) [nM]	apparent Kd (MS2 coat protein [2]; [4]) [nM]	further results
AAAAACAGAGGAUAUACAAAAUGAUGACGAAAGUCAUCAAAACAUGAGGAUCACCCAUGUAGAAGGCUGAAAAA	25.9	22.9	–
CCUAGUUGGUAAGGAUAUCCUACACUGUUCUGACCCGUGCAAGCUACAUGAGGAUCACCCAUGUAGGAGAAGGUGCGUCAACGC	9.11	9.13	–
CUGAUGUUAGGAUAUCAGGCUGUGCACGAAGACGGGCGGCAUGAGAAGGAACAUGAGGAUCACCCAUGUGACGG	36.3	77.6	–
UUAAAUCAUGUAGGAUAUGCAUGGCGAAGCUACGCAGAAGGACAUGAGGAUCACCCAUGUUAUAGCUACCCAGUUCGGUGGCAA	96.1	221	–
AUAGUACAUGAGGAUCACCCAUGUCAGGAUAUCGGAUGUGACAUGAAAAAAAUGUUAAUGAGAAGGGACUAUAA	43.6	49	–
CCUUUAUAGAUCCAUUUUAACAACAUGAGGAUCACCCAUGUGCAGGAUAUCGAUUGUUUUACUUUCGAGAAGGGCAAAUUCAGC	19.3	48.7	–
AAAAAACAUGAGGAUCACCCAUGUGAGGAUAUCCGAAAAAAAAAAAAAAAAAAAAAAAGGAGAAGGCGCAGCAA	242	206	–
CAUGUGUAAGGAUAUGACAAUGGUAUCGAAAGAUACCAUUGUCAGAAGGUACAUGAGGAUCACCCAUGUGGAUC	198	91	–
UGGGUUUGUAGUUACAUCCCUACACAGGAUAUGGGUAGUUACAUGAGGAUCACCCAUGUUCGAACUCAGAAGGGUGGAUCGUUG	–	–	apparent Kd (MS2 coat protein [2]; [7]): 85.3 nM; apparent Kd (MS2 coat protein [2]; [8]): 11.3 nM
UAUUAGUAAGGAUAUGAGACGUAGGACUUCGGUCCUACGUCUCAGAAGGUACAUGAGGAUCACCCAUGUUUAUU	17.1	26.1	–
UUGCGGUAGGAGAAGGACAGAGGCGGAAACACAAACAUGAGGAUCACCCAUGUAGGAUAUCCUACCUAACGCGGAUCCCUCCAG	11.1	34.6	–
AAGAUGUCAGGAUAUGCUGCUCGUCACUUGCGUGAUGAGUAGCAGAAGGGACAUGAGGAUCACCCAUGUAAAGA	154	244	–
UUUGUCGGAGUAGGAUAUCAAAUAGAGGGUGUAUGAGAAGGACUUAGACAUGAGGAUCACCCAUGUGUGGGUCGCCUCGAUCUC	6.88	10.9	–
AUAAUUUUAUAUAUCUUUUUAAUCAGAAGGCAUAACAUGAGGAUCACCCAUGUAUAUUAUAGUUAUGAGGAUAUGAUUUGGUUA	8.94	11.3	–
GGAUAGGACAGAGGAUAUACGUGCUAGAGAUACUAGCCAAAUUUCCUCACAUGAGGAUCACCCAUGUAGAAGGCUGUCCUAUCG	6.86	84.5	–
GCUGUAUAUGAGAAGGCGAUCAUGAAACAUGAUCGAGGAUAUCAUGUUUACAUGAGGAUCACCCAUGUAUGGGUAUAAUGCAGC	–	–	apparent Kd (MS2 coat protein [2]; [7]): 417 nM; apparent Kd (MS2 coat protein [2]; [8]): 24.1 nM
AUCAGCUCGUCAGGAUAUACGUCACUGCGUCAGCAGUCUGGUAAGAUCACAUGAGGAUCACCCAUGUAGAAGGGACGAGCUGAU	19.1	288	–
ACAUGAGGAUCACCCAUGUUGAAUUAGGAUAUUUGACUGCGCAUGAGGUUCUCCCAUGUUCAACCGGAGAAGGGAUUAAUAAUU	–	–	apparent Kd (MS2 coat protein [2]; [7]): 273 nM; apparent Kd (MS2 coat protein [2]; [8]): 150 nM
GAAUAAUUGAUCCAUUUUUAAAACAUGAGGAUCACCCAUGUGCAGGAUAUCGUGAGAGUUAAAUACGAGAAGGGCAAGAACUGU	123	173	–
GCCAGGUGGGUAGGAUAUGGCUAUGUCUCAUUGCUAGAAGGACCAACUGCUACAUGAGGAUCACCCAUGUCGUAGUGCACCCGG	–	–	apparent Kd (MS2 coat protein [2]; [7]): 78.9 nM; apparent Kd (MS2 coat protein [2]; [8]): 25.4 nM
AGCCAACAUGAGGAUCACCCAUGUCUACAGGAUUAAGGAUAUGGGCAGGACUUCCCUGCACUAGAAGGUGAUCCAA	–	–	apparent Kd (MS2 coat protein [2]; [7]): 28.9 nM; apparent Kd (MS2 coat protein [2]; [8]): 251 nM
AGUGCCUCGAGAGGAUAUACAUGAGGAUCACCCAUGUAAGUAGAGGUGGAAACACCUCUACAAAUGUAGAAGGCUCGAGGCACA	18	52.2	–
UCGACGAAAGUCGAACGAUGUAGCAGAAGGACAUGAGGAUCACCCAUGUCAGCUGUAACAGCCAUGUAGGAUAUGCUACAUCGU	4.51	5.53	–
GUCUUACAUGAGGAUCACCCAUGUGAGGAUAUAUGUGGUGUUGAGAAAUUGGUGUUGUAUAGAAGGCGCGUGAU	25.5	24.8	–
AUAAAGCGAGGAUAUACAUGAGGAUCACCCAUGUGGCAGCCAGGUAGGAGUGACGUCGGUAGAAGGCGCACCCU	31.9	35.6	–
UUGGUAUCUGCAGGAUAUUGUAUUUUAAUACUUCAAGAAGGGCAUUACAUGAGGAUCACCCAUGUUUACAUGGUCAUAUUAGUU	26.1	20.8	–
